Results from paper PMC12099175 (Chemistry (Weinheim an Der Bergstrasse, Germany), 2025).
“Also recorded” adds a separate entry of the source. No end group written: not given here.

Key:
Assay type in all cases: physicochemical
[1] = AFM surface morphology of amyloid fibrils; settings: 1.5 mg/mL, pH 3.8, 24 h mixing at 37 °C, 5 µL dried on mica
Outline: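 Hexapeptide at a final 1.5 mg/mL, pH 3.8, was stirred at 500–600 rpm at 37 °C for 24 h. This was the same stock used for FTIR and ECD. The 24-h solution was dropped on freshly cleaved mica and vacuum-dried for 24 h. Images were taken in dynamic mode near densely packed areas, with a 10×10 µm window and 512 pixels per line.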

[2] = Amyloid formation monitored by time-dependent far-UV ECD spectroscopy; settings: for amyloidogenicity overall (in words): all tested conditions (H2O, 10% EtOH, 50% MeOH), FTIR, AFM; for amyloidogenicity overall (in words) / amyloid formation in 10% EtOH (in words) / amyloid formation in 50% MeOH (in words): ECD; for amyloid formation in 10% EtOH (in words): 10% EtOH:90% H2O (ε = 68.742); for amyloid formation in 10% EtOH (in words) / time to form amyloid in 50% MeOH / amyloid formation in 50% MeOH (in words) / time to form β-sheets / B-type ECD spectrum in water: 37 °C; for amyloid formation in 10% EtOH (in words) / amyloid formation in 50% MeOH (in words) / time to form β-sheets / B-type ECD spectrum in water: stirred 500–600 rpm; for time to form amyloid in 50% MeOH / amyloid formation in 50% MeOH (in words): 50% MeOH:50% H2O (ε = 51.347); for time to form amyloid in 50% MeOH: stirred; for time to form amyloid in 50% MeOH / time to form β-sheets / B-type ECD spectrum in water: ECD read-out; for time to form β-sheets / B-type ECD spectrum in water: 100% H2O
Outline: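 Peptides were dissolved at 0.15–1.50 mg/mL in water, 10% EtOH or 50% MeOH. Concentration was set by A280 of 5-fold dilutions (ε Tyr 1280, Trp 5690 M⁻¹ cm⁻¹), with pH adjusted by NaOH/HCl. Samples were stirred at 500–600 rpm, 37 °C, and measured directly at 0–168 h. Spectra covered 185–260 nm, 0.1 mm cell, 25 °C, three scans averaged, solvent-subtracted, Savitzky–Golay smoothed, and converted to mean residue ellipticity.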

[3] = Water solubility / peptide concentration needed for amyloid formation; settings: pure water

## GNNQQNY [GNNQQNY, reference compound]
[1]
  AFM morphology (in words): Fibrillar amyloid formation

## LNIQWL [LNIQWL]
[1]
  AFM morphology (in words): granular
[2]
  amyloidogenicity overall (in words): remains amyloidogenic

## LNQQNY [LNQQNY]
[2]
  amyloid formation in 10% EtOH (in words): forms amyloid very slowly
  time to form amyloid in 50% MeOH: ≤ 24 h
  amyloidogenicity overall (in words): highly amyloidogenic

## LYIQNL [LYIQNL]
[2]
  amyloid formation in 10% EtOH (in words): form amyloid
  amyloid formation in 50% MeOH (in words): form amyloid
  amyloidogenicity overall (in words): highly amyloidogenic

## LYIQNY [LYIQNY]
[2]
  amyloid formation in 10% EtOH (in words): rapid amyloid formation
  amyloid formation in 50% MeOH (in words): rapid amyloid formation; also recorded: faster assembly
  amyloidogenicity overall (in words): highly amyloidogenic
[3]
  water solubility (in words): water‐soluble

## LYIQWL [LYIQWL]
[1]
  AFM morphology (in words): Fibrillar amyloid formation
[2]
  amyloid formation in 10% EtOH (in words): form amyloid
  amyloid formation in 50% MeOH (in words): form amyloid
  time to form β-sheets / B-type ECD spectrum in water: 1 h
  amyloidogenicity overall (in words): highly amyloidogenic

## LYQQNY [LYQQNY]
[2]
  amyloid formation in 10% EtOH (in words): Amyloid formation is confirmed
  amyloid formation in 50% MeOH (in words): Amyloid formation is confirmed
  amyloidogenicity overall (in words): highly amyloidogenic
[2]; B-type spectrum after 24 hours
  ECD mean residue ellipticity Θ, positive maximum at 208 nm: ~+57000 deg cm^2 dmol^−1

## NNIQWL [NNIQWL]
[1]
  AFM morphology (in words): no evidence of filament formation
[2]
  amyloidogenicity overall (in words): did not form amyloid under any of the tested conditions

## NNQQNL [NNQQNL]
[1]
  AFM morphology (in words): empty AFM image
[2]
  amyloid formation in 50% MeOH (in words): very slow amyloid formation

## NNQQNY [NNQQNY]
[1]
  AFM morphology (in words): Fibrillar amyloid formation
[2]
  amyloid formation in 10% EtOH (in words): preventing amyloid formation
  amyloid formation in 50% MeOH (in words): β‐sheets formed; also recorded: forms amyloid in 50% MeOH
  time to form amyloid in 50% MeOH: within hours; also recorded: a few hours
  amyloidogenicity overall (in words): highly amyloidogenic
[2]; 50% MeOH, B-type signal
  ECD mean residue ellipticity Θ at 202 nm: ~53000 deg cm^2 dmol^−1
[3]
  water solubility (in words): highly water‐soluble

## NNQQWL [NNQQWL]
[1]
  AFM morphology (in words): no detectable structures
[2]
  amyloid formation in 50% MeOH (in words): No amyloid formation was observed
  time to form β-sheets / B-type ECD spectrum in water: > 144 h
  amyloidogenicity overall (in words): resists amyloid formation
